# Measured values: ChEMBL document CHEMBL3352624, “Vanillin-derived antiproliferative compounds influence Plk1 activity” (Bioorg Med Chem Lett, 2014)
# Calls of active or inactive are those of the source. The calls are words filed in the database; no cut-off is given here.
# System: HeLa
# Test: Induction of apoptosis in human HeLa cells assessed as caspase-3/7 activation after 48 hrs […]
# Assay type: functional, cell-based
# Conditions: not given
# Outline: (§1)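 Caspase 3/7 activation in HeLa cells was read 48 h after treatment by luminescence and reported as relative RLU versus medium-only controls. n = 3, mean SD.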
row,Compound,Activity
1,COc1cc(CNCc2ccncc2)ccc1OCc1ccc(Cl)cc1,Dose-dependent effect

# Target: Serine/threonine-protein kinase PLK3 (Homo sapiens, UniProt Q9H4B4)
# Test: Inhibition of Plk3 immunoprecipitated from human HeLa cells using casein substrate after 12 to 26 hrs by autoradiography
# Assay type: cell-based
# Conditions: not given
# Outline: (§2)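 HeLa cells were synchronized and incubated with compound. Plk1, Plk2 or Plk3 was then immunoprecipitated from the cells and assayed for kinase activity with casein as substrate. Activity was read by autoradiography.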
# Chain of Serine/threonine-protein kinase PLK3 (Q9H4B4 whole entry): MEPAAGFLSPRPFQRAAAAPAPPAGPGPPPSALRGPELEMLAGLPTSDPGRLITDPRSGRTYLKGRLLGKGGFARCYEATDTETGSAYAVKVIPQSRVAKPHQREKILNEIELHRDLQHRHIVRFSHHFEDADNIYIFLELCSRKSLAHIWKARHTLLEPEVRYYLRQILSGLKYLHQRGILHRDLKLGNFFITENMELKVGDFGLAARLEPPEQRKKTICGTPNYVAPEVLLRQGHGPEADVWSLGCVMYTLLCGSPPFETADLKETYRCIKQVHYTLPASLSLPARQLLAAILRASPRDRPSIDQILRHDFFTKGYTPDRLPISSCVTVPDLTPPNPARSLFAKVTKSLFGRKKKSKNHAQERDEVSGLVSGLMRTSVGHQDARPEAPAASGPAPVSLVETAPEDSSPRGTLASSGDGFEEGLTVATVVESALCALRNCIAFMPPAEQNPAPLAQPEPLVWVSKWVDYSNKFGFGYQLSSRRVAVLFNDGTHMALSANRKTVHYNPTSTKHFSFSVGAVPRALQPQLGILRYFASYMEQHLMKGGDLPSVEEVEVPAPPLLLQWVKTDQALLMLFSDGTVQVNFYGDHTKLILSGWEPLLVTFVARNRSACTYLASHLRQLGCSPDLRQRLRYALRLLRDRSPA
row,IC50,Compound
1,> 10 µM,COc1cc(CNCc2ccncc2)ccc1OCc1ccc(Cl)cc1

# System: HeLa
# Test: Induction of apoptosis in human HeLa cells assessed as caspase-3/7 activation at 1 nM to 66 uM by […]
# Assay type: functional, cell-based
# Conditions: TDE = time-dependent effect
# Outline: as §1
row,Compound,Activity
1,COc1cc(CNCc2ccncc2)ccc1OCc1ccc(Cl)cc1,tde

# Target: Serine/threonine-protein kinase PLK2 (Homo sapiens, UniProt Q9NYY3)
# Test: Inhibition of Plk2 immunoprecipitated from human HeLa cells using casein substrate after 12 to 26 hrs by autoradiography
# Assay type: cell-based
# Conditions: not given
# Outline: as §2
# Chain of Serine/threonine-protein kinase PLK2 (Q9NYY3 whole entry): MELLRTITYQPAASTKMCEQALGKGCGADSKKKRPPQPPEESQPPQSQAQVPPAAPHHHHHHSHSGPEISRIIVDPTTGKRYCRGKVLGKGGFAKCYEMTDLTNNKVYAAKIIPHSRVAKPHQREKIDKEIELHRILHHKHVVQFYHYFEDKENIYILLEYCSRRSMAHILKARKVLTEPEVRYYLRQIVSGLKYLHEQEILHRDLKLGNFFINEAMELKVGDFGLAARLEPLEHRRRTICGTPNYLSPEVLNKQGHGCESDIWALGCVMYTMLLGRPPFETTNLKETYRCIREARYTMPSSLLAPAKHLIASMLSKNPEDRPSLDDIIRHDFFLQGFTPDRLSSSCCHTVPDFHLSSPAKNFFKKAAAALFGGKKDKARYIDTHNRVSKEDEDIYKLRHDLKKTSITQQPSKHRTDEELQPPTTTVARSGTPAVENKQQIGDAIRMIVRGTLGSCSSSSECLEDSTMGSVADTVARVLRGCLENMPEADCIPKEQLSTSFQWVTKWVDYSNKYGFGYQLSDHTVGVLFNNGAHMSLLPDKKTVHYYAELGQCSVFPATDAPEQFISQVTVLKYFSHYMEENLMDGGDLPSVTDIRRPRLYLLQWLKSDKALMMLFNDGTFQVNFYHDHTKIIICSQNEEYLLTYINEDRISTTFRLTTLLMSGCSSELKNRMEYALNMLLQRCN
row,IC50,Compound
1,> 10 µM,COc1cc(CNCc2ccncc2)ccc1OCc1ccc(Cl)cc1

# System: HeLa
# Test: Antiproliferative activity against human HeLa cells assessed as growth inhibition after 24 to 72 hrs
# Assay type: functional, cell-based
# Conditions: Homo sapiens, HeLa; read-out: EC50
# Outline: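 HeLa cells were exposed to compound for 24–72 h, with medium-only cells as control. Surviving cells are expressed as a percentage of control cell number at 72 h. n = 3.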
row,Compound,EC50
1,COc1cc(OCc2cnc(Cl)c(Cl)c2)ccc1CNCc1ccncc1,0.4 µM
2,COc1cc(CNCCCN(C)C)ccc1OCc1ccc(Cl)nc1,5 µM
3,COc1cc(CNCc2ccccn2)ccc1OCc1ccccc1Cl,22 µM
4,COc1cc(CNCCc2ccccc2)ccc1OCc1ccc(Cl)nc1,61 µM
5,COc1cc(CNCCc2c[nH]c3ccccc23)ccc1OCc1ccc(Cl)nc1,8 µM
6,COc1cc(CNCc2ccncc2)ccc1OCc1cccc(F)c1,4.8 µM
7,COc1ccc(CCNCc2ccc(OCC(=O)N3CCCCC3)c(OC)c2)cc1OC,87 µM
8,COc1cc(CNCc2ccccc2)ccc1OCc1ccc(Cl)nc1,90 µM
9,COCCNCc1ccc(OCc2ccc(Cl)nc2)c(OC)c1,97 µM
10,COc1cc(CNCc2ccccn2)ccc1OCc1cccc(Cl)c1,18 µM
11,COc1cc(CNCc2ccccn2)ccc1OCc1c(Cl)cccc1Cl,6.1 µM
12,COc1cc(CNCCc2ccccc2F)ccc1OCc1ccc(Cl)nc1,18 µM
13,COc1cc(CNCc2cccs2)ccc1OCc1ccc(Cl)nc1,96 µM
14,COc1cc(CNCc2ccncc2)ccc1OCc1cnc(Cl)c(Cl)c1,0.22 µM
15,COc1ccc(CCNCc2ccc(OCC(=O)N3CCOCC3)c(OC)c2)cc1OC,85 µM
16,COc1cc(OCc2ccc(Cl)nc2)ccc1CNCc1ccncc1,3.3 µM
17,COc1cc(CNCc2cccnc2)ccc1OCc1ccc(Cl)nc1,5 µM
18,COc1ccc(CCNCc2ccc(OCc3ccc(Cl)nc3)c(OC)c2)cc1OC,18 µM
19,COc1cc(CNCCNc2ccnc3cc(Cl)ccc23)ccc1OCc1ccc(Cl)nc1,2.7 µM
20,COc1cc(CNCc2ccncc2)ccc1OCc1ccc(C(F)(F)F)cc1,2.4 µM
21,COc1cc(CNCc2ccncc2)ccc1OCc1ccc(F)cc1,6.4 µM

# Continued, values first:
row,EC50,Compound
1,12 µM,COc1cc(CNCCc2ccc(S(N)(=O)=O)cc2)ccc1OCc1ccc(Cl)nc1
2,> 100 µM,COc1cc(CNCCCN2CCOCC2)ccc1OCc1ccc(Cl)nc1
3,13 µM,COc1cc(CNCc2ccccn2)ccc1OCc1ccc(Cl)c(Cl)c1
4,0.89 µM,COc1cc(CNCc2ccncc2)ccc1OCc1ccc(Cl)cc1
5,5 µM,COc1ccc(COc2ccc(CNCc3ccncc3)cc2OC)cc1
6,2.5 µM,CCOc1cc(CNCc2ccncc2)ccc1OCc1ccc(Cl)cc1
7,16 µM,COc1cc(CNCCc2ccc(F)cc2)ccc1OCc1ccc(Cl)nc1
8,71 µM,COc1cc(CNCc2ccc3c(c2)OCO3)ccc1OCc1ccc(Cl)nc1
9,24 µM,COc1cc(CNCCNC(=O)c2cnon2)ccc1OCc1ccc(Cl)nc1
10,0.44 µM,COc1cc(OCc2ccc(Cl)cc2)ccc1CNCc1ccncc1
11,> 100 µM,COc1ccc(CCNCc2ccc(OCC(=O)NC(C)(C)C)c(OC)c2)cc1OC
12,86 µM,COc1cc(CNCCSc2nnnn2C)ccc1OCc1ccc(Cl)nc1
13,0.44 µM,COc1cc(CNCc2ccncc2)ccc1OCc1ccc([N+](=O)[O-])cc1
14,66 µM,COc1cc(CNCC2CCCO2)ccc1OCc1ccc(Cl)nc1 (centres undefined)
15,5 µM,COc1cc(CNCc2ccncc2)ccc1OCc1ccc(C)cc1
16,3.9 µM,COc1cc(CNCc2ccncc2)ccc1OCc1ccc(Cl)cc1Cl
17,60 µM,COc1cc(CNCC(=O)c2ccccc2)ccc1OCc1ccc(Cl)nc1
18,69 µM,COc1cc(CNc2nc[nH]n2)ccc1OCc1ccc(Cl)nc1
19,4 µM,COc1cc(CNCc2ccncc2)ccc1OCc1ccc(Cl)c(Cl)c1
20,55 µM,COc1cc(CNCCc2ccncc2)ccc1OCc1ccc(Cl)nc1
21,5.1 µM,COc1cc(CNCc2ccncc2)ccc1OCc1ccccc1F
22,18 µM,COc1ccc(CCNCc2ccc(OCc3cccs3)c(OC)c2)cc1OC
23,0.4 µM,COc1cc(CNCc2ccncc2)ccc1OCc1ccc(Cl)nc1
24,4 µM,Clc1ccc(COc2ccc(CNCc3ccncc3)cc2)cc1

# Same assay, conditions: hela
row,EC50,Compound
1,ND(Insoluble),COc1cc(CNCc2ccc(C(=O)O)cc2)ccc1OCc1ccc(Cl)nc1
2,ND(Insoluble),COc1ccc(CCNCc2ccc(OCc3ccc(Cl)nc3)c(OC)c2)cc1
3,ND(Insoluble),COc1cc(CNC2CCCCC2)ccc1OCc1ccc(Cl)nc1

# System: HeLa
# Test: Induction of apoptosis in human HeLa cells assessed as increase in PARP cleavage at 33 uM after 48 hrs by Western blot analysis
# Assay type: functional, cell-based
# Conditions: not given
# Outline: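 HeLa cells were harvested 48 h after compound incubation, with untreated medium controls. Western blotting against Parp detected both full-length protein and its apoptotic cleavage product.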
row,Compound,Activity
1,COc1cc(CNCc2ccncc2)ccc1OCc1ccc(Cl)cc1,Active

# Target: Serine/threonine-protein kinase PLK1 (Homo sapiens, UniProt P53350)
# Test: Inhibition of Plk1 immunoprecipitated from human HeLa cells using casein substrate after 12 to 26 hrs by autoradiography
# Assay type: cell-based
# Conditions: not given
# Outline: as §2
# Chain of Serine/threonine-protein kinase PLK1 (P53350 whole entry): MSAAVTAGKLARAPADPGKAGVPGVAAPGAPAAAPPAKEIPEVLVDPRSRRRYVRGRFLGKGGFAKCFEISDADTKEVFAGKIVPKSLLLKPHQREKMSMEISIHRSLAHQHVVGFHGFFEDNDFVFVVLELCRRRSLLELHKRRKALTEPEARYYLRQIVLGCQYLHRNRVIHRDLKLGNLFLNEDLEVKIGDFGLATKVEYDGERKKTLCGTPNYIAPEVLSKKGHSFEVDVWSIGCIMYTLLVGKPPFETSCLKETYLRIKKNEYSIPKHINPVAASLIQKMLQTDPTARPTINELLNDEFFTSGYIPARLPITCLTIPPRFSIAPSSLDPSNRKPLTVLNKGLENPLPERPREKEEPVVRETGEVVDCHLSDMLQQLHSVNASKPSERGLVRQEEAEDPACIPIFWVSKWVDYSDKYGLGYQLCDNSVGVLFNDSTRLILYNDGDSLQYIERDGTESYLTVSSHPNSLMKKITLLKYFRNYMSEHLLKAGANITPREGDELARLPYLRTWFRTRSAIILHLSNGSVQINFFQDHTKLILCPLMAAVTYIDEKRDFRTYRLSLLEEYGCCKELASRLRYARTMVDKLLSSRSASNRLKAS
row,IC50,Compound
1,0.003 µM,COc1cc(CNCc2ccncc2)ccc1OCc1ccc(Cl)cc1
